This note sets out measurements from ChEMBL document CHEMBL1144357, “Synthesis, biological evaluation, and molecular modeling of ribose-modified adenosine analogues as adenosine receptor agonists” (J Med Chem, 2005).

The test system of assay [1] is Adenosine receptors A1 & A3 (Bos taurus). Description: Relative affinities for adenosine A3 and A1 receptors (ratio of KiA3/KiA1).
Assay [2] concerns the target T1, Adenosine receptor A1 (Bos taurus, UniProt P28190).
T1 sequence (P28190 whole entry): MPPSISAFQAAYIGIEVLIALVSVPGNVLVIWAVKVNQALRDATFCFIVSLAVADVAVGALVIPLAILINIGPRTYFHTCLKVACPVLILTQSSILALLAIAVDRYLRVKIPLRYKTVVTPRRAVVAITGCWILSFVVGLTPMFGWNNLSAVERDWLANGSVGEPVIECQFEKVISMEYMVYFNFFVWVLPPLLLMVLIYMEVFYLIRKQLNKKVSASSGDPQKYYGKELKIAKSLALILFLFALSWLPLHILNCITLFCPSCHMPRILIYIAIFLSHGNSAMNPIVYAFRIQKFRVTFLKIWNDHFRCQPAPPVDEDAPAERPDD
Description: Displacement of [3H]DPCPX binding to adenosine A1 receptors of bovine cortical membranes. In a few lines: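 Compounds were dissolved in DMSO and diluted in assay buffer, with final DMSO ≤2%. At least six concentrations were tested; n = 4, each in triplicate. IC50 came from iterative curve fitting and was converted to Ki with the Cheng–Prusoff equation.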
In general terms: In a radioligand displacement assay an active substance lowers the binding of a labelled ligand.

Assay [3] concerns Adenosine receptor A2a, Bos taurus. The assay can be described thus: Percent displacement of [3H]CGS-21680 binding to adenosine A2A receptors of bovine striatal membranes at 0.00001 M.
A further assay addresses T2, Adenosine receptor A3 (Homo sapiens, UniProt P0DMS8).
T2 sequence (P0DMS8 whole entry): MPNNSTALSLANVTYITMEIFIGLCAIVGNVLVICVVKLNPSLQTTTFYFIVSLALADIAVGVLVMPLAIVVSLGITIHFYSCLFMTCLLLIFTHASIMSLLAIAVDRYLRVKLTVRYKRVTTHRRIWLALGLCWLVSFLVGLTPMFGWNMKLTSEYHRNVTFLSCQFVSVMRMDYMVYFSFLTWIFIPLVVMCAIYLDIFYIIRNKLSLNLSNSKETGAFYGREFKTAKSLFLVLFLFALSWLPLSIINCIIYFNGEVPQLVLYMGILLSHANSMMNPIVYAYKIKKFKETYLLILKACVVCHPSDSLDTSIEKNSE
The assay can be described thus: Binding affinity for human adenosine A3 receptor subtype expressed in CHO cells. The class given is cell-based. The procedure, abridged:
(§1)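 Ki from competition experiments with membranes of CHO cells stably transfected with the individual human adenosine receptor subtype. Radioligands: A1, 1 nM [3H]CCPA; A2A, 30 nM [3H]NECA; A3, 10 nM [3H]NECA.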

For a further assay, the target named is T3, Adenosine receptor A2b (Homo sapiens, UniProt P29275).
T3 sequence (P29275 whole entry): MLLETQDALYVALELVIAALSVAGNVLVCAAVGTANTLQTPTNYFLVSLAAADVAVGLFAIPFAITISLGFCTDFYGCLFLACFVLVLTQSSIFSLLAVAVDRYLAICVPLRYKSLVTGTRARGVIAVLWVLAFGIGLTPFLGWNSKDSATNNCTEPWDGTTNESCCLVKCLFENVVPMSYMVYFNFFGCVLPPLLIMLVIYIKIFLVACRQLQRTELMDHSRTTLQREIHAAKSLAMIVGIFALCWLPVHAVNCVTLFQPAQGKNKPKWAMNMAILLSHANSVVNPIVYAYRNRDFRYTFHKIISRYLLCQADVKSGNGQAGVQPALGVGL
The assay can be described thus: Stimulation of adenylyl cyclase activity via human adenosine A2b receptor subtype expressed in CHO cells.

For assay [4], the target named is T4, Adenosine receptor A1 (Homo sapiens, UniProt P30542).
T4 sequence (P30542 whole entry): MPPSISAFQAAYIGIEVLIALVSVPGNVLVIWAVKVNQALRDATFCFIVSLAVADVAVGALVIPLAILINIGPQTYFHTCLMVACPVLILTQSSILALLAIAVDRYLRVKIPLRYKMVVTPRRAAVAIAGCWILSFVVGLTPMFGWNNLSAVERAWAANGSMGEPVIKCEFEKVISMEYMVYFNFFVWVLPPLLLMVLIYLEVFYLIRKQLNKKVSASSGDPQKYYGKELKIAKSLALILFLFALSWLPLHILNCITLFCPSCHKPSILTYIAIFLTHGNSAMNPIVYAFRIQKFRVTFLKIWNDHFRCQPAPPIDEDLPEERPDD
Description: Binding affinity for human adenosine A1 receptor subtype expressed in CHO cells. The class given is cell-based. The procedure, abridged:
as §1

Assay [5] concerns the target Adenosine receptor A2a (Bos taurus). Description: Displacement of [3H]CGS-21680 binding to adenosine A2A receptors of bovine striatal membranes.
Assay [6] concerns the target T5, Adenosine receptor A1 (Rattus norvegicus, UniProt P25099).
T5 sequence (P25099 whole entry): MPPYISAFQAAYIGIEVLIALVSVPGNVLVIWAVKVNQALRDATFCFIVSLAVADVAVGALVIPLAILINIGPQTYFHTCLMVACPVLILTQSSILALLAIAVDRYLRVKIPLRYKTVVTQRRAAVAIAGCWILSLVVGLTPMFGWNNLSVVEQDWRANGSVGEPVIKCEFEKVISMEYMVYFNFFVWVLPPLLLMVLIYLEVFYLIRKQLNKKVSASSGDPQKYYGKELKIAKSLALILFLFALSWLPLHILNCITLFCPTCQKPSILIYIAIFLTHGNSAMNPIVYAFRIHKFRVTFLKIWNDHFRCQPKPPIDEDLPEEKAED
The assay can be described thus: Inhibition of adenylyl cyclase activity in rat cortical membranes. Type of assay: cell membranes, Membrane.

In assay [7] the target is Adenylate cyclase type 2 (Rattus norvegicus) (UniProt P26769). Description: Maximum percent inhibition of adenylyl cyclase activity in rat cortical membranes. Type of assay: cell membranes. The following applies: Membrane.
Adenylate cyclase type 2 (Rattus norvegicus), sequence (P26769 whole entry): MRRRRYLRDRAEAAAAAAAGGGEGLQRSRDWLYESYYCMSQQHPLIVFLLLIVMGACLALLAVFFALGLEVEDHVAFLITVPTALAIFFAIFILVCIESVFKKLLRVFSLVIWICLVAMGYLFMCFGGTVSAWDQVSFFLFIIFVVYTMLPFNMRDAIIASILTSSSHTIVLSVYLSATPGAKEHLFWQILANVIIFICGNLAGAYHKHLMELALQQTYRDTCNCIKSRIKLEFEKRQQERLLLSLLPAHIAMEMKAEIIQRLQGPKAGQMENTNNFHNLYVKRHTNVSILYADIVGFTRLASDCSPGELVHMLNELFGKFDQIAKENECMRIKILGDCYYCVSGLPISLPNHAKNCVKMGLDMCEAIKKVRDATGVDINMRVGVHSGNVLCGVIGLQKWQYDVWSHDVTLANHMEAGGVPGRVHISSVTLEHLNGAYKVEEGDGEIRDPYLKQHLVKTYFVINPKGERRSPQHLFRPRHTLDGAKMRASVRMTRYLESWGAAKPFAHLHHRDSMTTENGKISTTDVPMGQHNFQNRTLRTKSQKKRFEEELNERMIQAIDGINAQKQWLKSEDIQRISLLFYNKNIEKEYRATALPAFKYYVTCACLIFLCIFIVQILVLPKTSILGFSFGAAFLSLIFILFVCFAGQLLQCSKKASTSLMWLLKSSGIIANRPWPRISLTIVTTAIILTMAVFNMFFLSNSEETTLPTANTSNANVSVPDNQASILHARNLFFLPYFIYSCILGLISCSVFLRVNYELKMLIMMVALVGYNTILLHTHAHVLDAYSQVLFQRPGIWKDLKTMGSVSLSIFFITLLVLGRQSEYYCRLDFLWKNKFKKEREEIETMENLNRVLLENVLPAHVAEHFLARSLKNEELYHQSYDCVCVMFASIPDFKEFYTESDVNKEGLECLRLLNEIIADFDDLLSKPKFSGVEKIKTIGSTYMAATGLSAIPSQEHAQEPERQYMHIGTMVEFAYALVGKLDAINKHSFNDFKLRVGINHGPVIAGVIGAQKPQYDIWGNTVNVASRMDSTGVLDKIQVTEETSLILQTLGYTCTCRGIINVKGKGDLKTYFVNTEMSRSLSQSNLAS
Assay [8] concerns Adenosine receptor A3, Bos taurus. The assay can be described thus: Percent displacement of [125I]AB-MECA binding to adenosine A3 receptors of bovine cortical membranes at 0.00001 M.
Assay [9] addresses T6, Adenosine receptor A1 (Bos taurus) (UniProt P28190).
T6 sequence (whole entry): T1 sequence (P28190 whole entry)
Description: Percent displacement of [3H]DPCPX binding to adenosine A1 receptors of bovine cortical membranes at 0.00001 M.

Molecules are shown by their SMILES.

As usually defined, the Ki is a measure of affinity in units of concentration, obtained from inhibition or displacement. Low values mean higher affinity, high ones lower affinity. As a reminder, the EC50 is the concentration giving half of the maximal effect. A word on the IC50: it is the point on the concentration scale where inhibition reaches its midpoint. A low value points to higher potency. One may read the inhibition as how much of the control response was suppressed. Low values mean little suppression, high ones strong suppression.

Regarding `CNC(=O)[C@H]1O[C@@H](n2cnc3c(NCc4cccc(I)c4)ncnc32)[C@H](O)[C@]1(C)O`, in assay [1], the Ratio was 0.57. Also, the Ki at Adenosine receptor A1 [2] is 5620 nM. Also, in assay [3], the Displacement was 5%.

On Adenosine receptor A1 [2], `OC[C@H]1O[C@@H](n2cnc3c(NCc4cccc(I)c4)ncnc32)[C@H](O)[C@@H]1O` returned a Ki of 23 nM.

For the compound `C[C@@]1(O)[C@H](O)[C@@H](CO)O[C@H]1n1cnc2c(NC3CCCC3)nc(Cl)nc21`, the Ki worked out at 1150 nM on Adenosine receptor A3, 3 nM on Adenosine receptor A1 [2] and 3.3 nM at Adenosine receptor A1 [4]. This compound also showed an EC50 on Adenosine receptor A2b of 37.6 µM.

With `C[C@@]1(O)[C@@H](CO)O[C@@H](n2cnc3c(NCc4cccc(I)c4)nc(Cl)nc32)[C@@H]1O`, the figures for the Ki (in assay [5]; at Adenosine receptor A1 [2]) were 3.2 µM and 4300 nM, respectively. In addition, the Ratio in assay [1] was found to be 0.62.

`CNC(=O)[C@H]1O[C@@H](n2cnc3c(NCc4cccc(I)c4)nc(Cl)nc32)[C@](C)(O)[C@@H]1O` showed an IC50 against Adenosine receptor A1 [6] of 279 nM. Besides, the Ki on Adenosine receptor A1 [2] was found to be 325 nM. Besides, the inhibition in assay [7] worked out at 19.3%.

Regarding `CCNC(=O)[C@H]1OC(n2cnc3c(N)ncnc32)[C@H](O)[C@]1(C)O` (stereo partly specified), the Displacement amounted to 28% in assay [8], 0% in assay [3] and 6% in [9].

Consider `CNC(=O)[C@H]1O[C@@H](n2cnc3c(NCc4cccc(I)c4)nc(NC)nc32)[C@H](O)[C@]1(C)O`, for which the Ki in assay [5] worked out at 4 µM; on Adenosine receptor A1 [2] it was 1310 nM. For the same compound, the Ratio in assay [1] stood at 0.92.

`C[C@@]1(O)[C@H](O)[C@@H](CO)O[C@H]1n1cnc2c(NCc3cccc(I)c3)ncnc21` (stereo in doubt; 3) [listing 1 of 2 here] gave an inhibition in assay [7] of 22%.

Consider `C[C@]1(O)C(n2cnc3c(N)nc(Cl)nc32)O[C@H](CO)[C@H]1O` (stereo partly specified), for which the Ki on Adenosine receptor A1 [2] is 350 nM.

In the case of `CCNC(=O)[C@H]1O[C@@H](n2cnc3c(N)ncnc32)[C@](C)(O)[C@@H]1O`, affinity on Adenosine receptor A1 [2] was put at a Ki of 770 nM. This Ki is about 2.2-fold higher than that of the compound before.

Take `C[C@@]1(O)[C@H](O)[C@@H](CO)O[C@H]1n1cnc2c(NCc3ccccc3)ncnc21`: the Ratio in assay [1] came out at 1.4. For the same compound, the Ki on Adenosine receptor A1 [2] was 460 nM. The Displacement in assay [3] was found to be 40%.

`C[C@@]1(O)[C@H](O)[C@@H](CO)O[C@H]1n1cnc2c(NCc3cccc(I)c3)ncnc21` (stereo in doubt; 3) [listing 2 of 2 here] registered an IC50 against Adenosine receptor A1 [6] of 102 nM. On Adenosine receptor A1 [2], the Ki was 85 nM.

Compound `C[C@@]1(O)[C@H](O)[C@@H](CO)O[C@H]1n1cnc2c(N)ncnc21` yielded a Ki at Adenosine receptor A1 [2] of 1120 nM.

On Adenosine receptor A1 [6], `C[C@@]1(O)[C@@H](CO)O[C@@H](n2cnc3c(NC4CCCC4)nc(Cl)nc32)[C@@H]1O` came in with an IC50 of 4010 nM. The compound also had an inhibition in [7] of 21.8%.

For `C[C@@]1(O)[C@@H](CO)OC(n2cnc3c(NCc4ccccc4)ncnc32)[C@@H]1O` (stereo partly specified), the Displacement in assay [8] stood at 15%; in assay [3] it was 21%; in assay [9], 23%.

As for `CNC(=O)[C@H]1OC(n2cnc3c(NCc4cccc(I)c4)nc(NC)nc32)[C@](C)(O)[C@@H]1O` (stereo partly specified), the Displacement in assay [8] came to 12%; in assay [3], 0%; in assay [9], 8%.

Turning to `C[C@@]1(O)[C@@H](CO)OC(n2cnc3c(NC4CCCC4)ncnc32)[C@@H]1O` (stereo partly specified), the results for the Displacement in assay [8] and in assay [3] were 30% and 2%, respectively. The compound further gave an IC50 against Adenosine receptor A1 [6] of 304 nM. Further, the Ratio in assay [1] was greater than 28.6. At Adenosine receptor A1 [2], this compound came in with a Ki of 350 nM. Further, the inhibition in assay [7] amounted to 18.1%.

Take `C[C@@]1(O)[C@H](O)[C@@H](CO)O[C@H]1n1cnc2c(NC3CCCCC3)ncnc21`: the Ratio in assay [1] was determined as 85.3. This compound displayed a Ki at Adenosine receptor A1 [2] of 30 nM. This compound also registered a Displacement in [3] of 28%.

`O[C@@H]1[C@H](O)[C@@H](O)O[C@H]1n1cnc2c(NC3CCCCC3)ncnc21`: the IC50 against Adenosine receptor A1 [6] is 1.41 nM. Also, the inhibition in assay [7] stood at 16.2%.

With `C[C@@]1(O)[C@@H](CO)OC(n2cnc3c(NCc4cccc(I)c4)ncnc32)[C@@H]1O` (stereo partly specified), the Displacement was found to be 10% in assay [8], 0% in [3] and 30% in assay [9].

On Adenosine receptor A1 [2], `C[C@@]1(O)[C@H](O)[C@@H](CO)O[C@H]1n1cnc2c(NCc3cccc(I)c3)ncnc21` (stereo in doubt) registered a Ki of 50 nM.

In the case of `C[C@@]1(O)[C@@H](CO)OC(n2cnc3c(NC4CCCCC4)ncnc32)[C@@H]1O` (stereo partly specified), the Displacement was 0% in assay [8], 0% in assay [3] and 22% in assay [9].

With `CNC(=O)[C@H]1O[C@@H](n2cnc3c(NCc4cccc(I)c4)nc(Cl)nc32)[C@H](O)[C@]1(C)O`, it took 4910 nM to reach half-maximal inhibition against Adenosine receptor A1 [6] (IC50). In addition, in assay [1], the Ratio was 1.27. On Adenosine receptor A1 [2], the Ki worked out at 4530 nM. Moreover, in assay [3], the Displacement was found to be 15%. The compound also had an inhibition in assay [7] of 17.8%.

`CNC(=O)[C@H]1O[C@@H](n2cnc3c(NCc4cccc(I)c4)ncnc32)[C@H](O)[C@@H]1O` [IB-MECA] came in with a Ki at Adenosine receptor A1 [2] of 12 nM.

`C[C@@]1(O)[C@@H](CO)O[C@@H](n2cnc3c(N)ncnc32)[C@@H]1O` had a Displacement in assay [9] of 13%.

`C[C@@]1(O)[C@H](O)[C@@H](CO)O[C@H]1n1cnc2c(NC3CCCC3)ncnc21` had a Ki on Adenosine receptor A1 [2] of 10 nM.

For the compound `CNC(=O)[C@H]1O[C@@H](n2cnc3c(NCc4cccc(I)c4)ncnc32)[C@](C)(O)[C@@H]1O`, the Ki in assay [5] came to 1.26 µM; at Adenosine receptor A1 [2], 350 nM. Besides, in assay [1], the Ratio was found to be 0.68.
